Measured values taken from ChEMBL document CHEMBL4706641, “Novel Carboline Fungal Histone Deacetylase (HDAC) Inhibitors for Combinational Treatment of Azole-Resistant Candidiasis” (J Med Chem, 2021).
Values after ≈ are worked out from the molar mass of the structure shown. Active and inactive are the calls of the source. The rule behind the calls is not given here.

How the values were obtained:
Candida albicans [1] = experiment: Antifungal activity against Candida albicans 0304103 infected in ICR mouse model of candidiasis assessed as reduction in kidney fungal burden at 10 mg/kg, ip dosed 24 hrs post infection and measured after 5 days; format: functional, organism-based; settings: time 5.0 day
[2] = Toxicity in human L02 cells; format: cell-based
Candida albicans [3] = experiment: Synergistic antifungal activity against Candida albicans 0304103 at 32 ug/ml incubated for 48 hrs in presence of 32 ug/ml fluconazole by microdilution assay; format: functional, organism-based; settings: dose 32.0 µg/ml
Candida albicans [4] = experiment: Induction of morphological changes in Candida albicans assessed as reduction in morphological conversion from yeast to hypha forms at 32 ug/ml incubated for 3 hrs in presence of 32 ug/ml fluconazole by inverse fluorescence microscopy; format: functional, organism-based; settings: dose 32.0 µg/ml
Method in brief: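 Exponential C. albicans at 2 × 10⁶ cells/mL in Spider medium (hypha-inducing), drugs alone or combined, DMSO control; 3 h at 37 °C, then observed and photographed by inverted fluorescence microscopy. Three independent experiments.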

Candida albicans [5] = experiment: Synergistic antifungal activity against Candida albicans 9172 incubated for 48 hrs in presence of fluconazole by microdilution assay; format: functional
Method in brief: (§1)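 Checkerboard broth microdilution per CLSI M27-A3 (modified), clinical Candida isolates. Exponential cells in RPMI 1640 (MOPS-buffered) at 10³ cells/mL; fluconazole 0.25–64 μg/mL crossed with test compound 2–64 μg/mL (final). 48 h at 35 °C; OD630 read with background subtracted. MIC80 = 80% growth inhibition; FICI ≤0.5 synergy, >4 antagonism.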

[6] = molecular target: Histone deacetylase (Homo sapiens) (UniProt Q13547+O15379+Q9UBN7+Q92769+Q9UQL6+Q8WUI4+Q9BY41+Q96DB2+P56524+Q9UKV0+Q969S8); experiment: Inhibition of HDAC in HUVEC using Boc-Lys(Ac)-AMC substrate incubated for 18 hrs by fluorescence based assay; format: protein assay
Method in brief: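 Human total HDAC in whole HUVEC cells: about 15000 cells/well, 24 h at 37 °C/5% CO₂ before compound; then Boc-Lys(Ac)-AMC 33 μM, 37 °C 6 h, trypsin/Nonidet P-40 stop 2 h, fluorescence Ex 360/Em 460 nm. Inhibition relative to control after blank subtraction; three independent experiments.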

Candida albicans [7] = experiment: Antifungal activity against Candida albicans 9172 incubated for 48 hrs by microdilution assay; format: functional; method in brief: as §1
Candida tropicalis = experiment: Synergistic antifungal activity against Candida tropicalis assessed as potentiation of ITC antifungal activity by measuring ITC incubated for 48 hrs in presence of fluconazole by checkerboard microdilution assay; format: functional, organism-based
Candida albicans [8] = experiment: Induction of morphological changes in Candida albicans assessed as reduction in morphological conversion from yeast to hypha forms at 32 ug/ml incubated for 3 hrs by inverse fluorescence microscopy; format: functional, organism-based; settings: dose 32.0 µg/ml
Method in brief: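 Exponential-phase C. albicans were suspended in Spider medium ([…], 2% NaHCO₃, […]) at 2 × 10⁶ cells/mL. Drugs were added alone or combined, with DMSO as control. After 3 h at 37 °C, cells were imaged by inverted fluorescence microscopy. Three independent experiments were run.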

Candida albicans [9] = experiment: Antifungal activity against Candida albicans 0304103 infected in ICR mouse model of candidiasis assessed as reduction in morphological changes of budded-to-hyphal transition at 10 mg/kg, ip dosed 24 hrs post infection and co-treated with 1 mg/kg, ip fluconazole and measured after 5 days by H and E staining based microscopical analysis; format: functional, organism-based; settings: time 5.0 day
Method in brief: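 Two ICR mice per group, infected and treated as in the kidney burden model (IV 5 × 10⁵ C. albicans 0304103; IP compound 10 mg/kg, fluconazole 1 mg/kg, or combination, 5 days). Kidneys fixed in 4% paraformaldehyde, paraffin-embedded, 4 μm sections, H&E stained, examined at 40× and 200×.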

Candida albicans [10] = experiment: Synergistic antifungal activity against Candida albicans 9172 assessed as potentiation of fluconazole antifungal activity by measuring FICI incubated for 48 hrs in presence of fluconazole by checkerboard microdilution assay; format: functional
Method in brief: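 Checkerboard broth microdilution per CLSI M27-A3 (modified), clinical Candida isolates. 48 h at 35 °C; OD630 read with background subtracted. MIC80 = 80% growth inhibition; FICI ≤0.5 synergy, >4 antagonism.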

Pichia kudriavzevii = experiment: Synergistic antifungal activity against Candida krusei 10153 assessed as fluconazole MIC incubated for 48 hrs in presence of fluconazole by microdilution assay (reference value: fluconazole alone MIC = […] ug/ml); format: functional
Candida albicans [11] = experiment: Synergistic antifungal activity against Candida albicans 0304103 assessed as potentiation of fluconazole antifungal activity incubated for 48 hrs in presence of fluconazole by checkerboard microdilution assay; format: functional, organism-based; method in brief: as §1
Candida albicans [12] = experiment: Synergistic antifungal activity against Candida albicans 4108 assessed as potentiation of fluconazole antifungal activity by measuring FICI incubated for 48 hrs in presence of fluconazole by checkerboard microdilution assay; format: functional
Candida albicans [13] = experiment: Synergistic antifungal activity against Candida albicans 4108 incubated for 48 hrs in presence of fluconazole by microdilution assay; format: functional; method in brief: as §1
Candida albicans [14] = experiment: Synergistic antifungal activity against Candida albicans 10061 assessed as fluconazole MIC incubated for 48 hrs in presence of fluconazole by microdilution assay (reference value: fluconazole alone MIC = >[…] ug/ml); format: functional
[Candida] auris = Synergistic antifungal activity against Candida auris assessed as potentiation of VRC antifungal activity by measuring VRC incubated for 48 hrs in presence of fluconazole by checkerboard microdilution assay; format: functional, organism-based; settings: Candidozyma auris
Candida albicans [15] = experiment: Synergistic fungicidal activity against Candida albicans 0304103 assessed as potentiation of fluconazole antifungal activity at 32 ug/ml incubated for 48 hrs in presence of 64 ug/ml fluconazole by checkerboard microdilution assay; format: functional, organism-based; settings: dose 32.0 µg/ml
Candida albicans [16] = experiment: Down regulation of CDR1 mRNA expression in Candida albicans 0304103 at 32 ug/ml incubated for 24 hrs in presence of 32 ug/ml fluconazole by RT-PCR analysis; format: functional; settings: dose 32.0 µg/ml
Method in brief: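 C. albicans 0304103 (initial 1 × 10⁶ cells/mL) treated with DMSO, fluconazole 32 μg/mL, compound 32 μg/mL, or both in YEPD medium, 35 °C for 24 h. Total RNA extracted, reverse transcribed, real-time PCR for 40 cycles; fold change by 2^−ΔΔCt with ACT1 as internal control.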

Candida albicans [17] = experiment: Antifungal activity against Candida albicans 4108 incubated for 48 hrs by microdilution assay; format: functional; method in brief: as §1
Candida albicans [18] = experiment: Inhibition of biofilm formation in Candida albicans 0304103 at 64 ug/ml incubated for 24 hrs in presence of fluconazole by XTT reduction assay; format: functional, organism-based; settings: dose 64.0 µg/ml
Method in brief: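 C. albicans 0304103 at 1.0 × 10⁶ CFU/mL in RPMI 1640 allowed to adhere 90 min at 37 °C, washed with PBS, then fresh medium with fluconazole 2–32 μg/mL and/or compound 0.12–64 μg/mL added; 24 h at 37 °C. Biofilm metabolic activity by XTT reduction, OD490. Three independent experiments.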

Candida albicans [19] = experiment: Synergistic antifungal activity against Candida albicans 0304103 incubated for 48 hrs in presence of fluconazole by microdilution assay; format: functional; method in brief: as §1
Candida albicans [20] = experiment: Antifungal activity against Candida albicans 0304103 at 32 ug/ml incubated for 48 hrs by microdilution assay; format: functional, organism-based; settings: dose 32.0 µg/ml

O=C(Cc1ccc(OCCCn2c3c(c4cccc(Cl)c42)CCNC3)cc1)NO
Activity (Candida albicans [1]): inactive | IC50 [2]: 11.5 µM | Activity (Candida albicans [3]): Active | Activity (Candida albicans [4]): Active | MIC80 (Candida albicans [5]): 2 µg/mL | inhibition [6]: inactive | MIC80 (Candida albicans [7]): > 64 µg/mL | Activity (Candida tropicalis): Active | Activity (Candida albicans [8]): inactive | Activity (Candida albicans [9]): Active | fractional inhibitory concentration index (FICI) (Candida albicans [10]): 0.039 | MIC80 (Pichia kudriavzevii): 8 µg/mL | Activity (Candida albicans [11]): Dose-dependent effect | fractional inhibitory concentration index (FICI) (Candida albicans [12]): 0.035 | MIC80 (Candida albicans [13]): 2 µg/mL | MIC80 (Candida albicans [14]): 2 µg/mL | Activity ([Candida] auris): Active | Activity (Candida albicans [15]): Active | Activity (Candida albicans [16]): Active | MIC80 (Candida albicans [17]): 64 µg/mL (≈ 155 µM) | inhibition (Candida albicans [18]): Active | MIC80 (Candida albicans [19]): 2 µg/mL | Activity (Candida albicans [20]): inactive
